The text below walks through data of ChEMBL document CHEMBL1141097, “Indole-3-acetic acid antagonists of the prostaglandin D2 receptor CRTH2” (J Med Chem, 2005).

Series [1] concerns the target T1, Prostaglandin D2 receptor 2 (Homo sapiens, UniProt Q9Y5Y4).
T1 sequence (Q9Y5Y4 whole entry): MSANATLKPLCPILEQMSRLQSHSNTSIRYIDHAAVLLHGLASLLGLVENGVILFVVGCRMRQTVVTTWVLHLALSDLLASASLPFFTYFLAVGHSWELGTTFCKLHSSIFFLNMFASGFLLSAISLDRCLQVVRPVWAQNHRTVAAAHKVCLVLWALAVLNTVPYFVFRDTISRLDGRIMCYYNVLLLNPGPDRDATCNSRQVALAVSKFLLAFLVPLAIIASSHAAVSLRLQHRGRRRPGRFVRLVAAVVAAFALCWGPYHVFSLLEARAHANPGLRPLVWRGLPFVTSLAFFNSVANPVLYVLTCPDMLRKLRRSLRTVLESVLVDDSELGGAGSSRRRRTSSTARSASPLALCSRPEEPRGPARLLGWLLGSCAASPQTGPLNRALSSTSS
Kind of series: Concentration required to inhibit PGD-2 (10 nM) stimulated [Ca2+] flux in CHO cells expressing human CRTH2 receptor. In kind it is cell-based. The essentials:
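CHO cells expressing human CRTH2 were stimulated with 10 nM PGD2 and calcium mobilization was read. Inhibition is expressed as IC50. Antagonism was also tested by parallel shifts of the PGD2 dose–response curve with increasing antagonist (pA2).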

In series [2] the target is T1, Prostaglandin D2 receptor 2. Kind of series: Binding affinity towards human CRTH2 receptor expressed in CHO cells. In kind it is cell-based. Put shortly: (§1)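 Radioligand binding on membranes from CHO cells expressing recombinant human CRTH2 or human DP receptor, reported as Ki.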
Series [3] has as its target T2, Prostaglandin D2 receptor (Homo sapiens, UniProt Q13258).
T2 sequence (Q13258 whole entry): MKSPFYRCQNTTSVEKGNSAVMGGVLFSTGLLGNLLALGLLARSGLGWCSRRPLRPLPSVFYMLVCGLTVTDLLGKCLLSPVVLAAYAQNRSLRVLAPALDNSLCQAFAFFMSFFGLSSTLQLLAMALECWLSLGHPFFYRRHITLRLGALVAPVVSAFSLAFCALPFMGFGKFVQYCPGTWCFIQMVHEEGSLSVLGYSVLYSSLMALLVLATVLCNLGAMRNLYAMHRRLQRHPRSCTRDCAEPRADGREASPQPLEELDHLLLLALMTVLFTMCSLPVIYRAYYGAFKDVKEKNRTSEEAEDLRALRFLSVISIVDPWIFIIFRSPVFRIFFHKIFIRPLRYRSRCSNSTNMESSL
Kind of series: Binding affinity towards human DP receptor expressed in CHO cells. In kind it is cell-based. Put shortly:
as §1

A short description of series [4]: Area under curve for the compound upon p.o. dose of 10 mg/kg in rats. The format is ADME, organism-based. Set-up: dose 10 mg/kg, route oral. As to conditions: rat, in vivo, po. The essentials:
(§2)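 Rats given a single dose, 1 mg/kg intravenous or 10 mg/kg oral, then sampled for plasma levels. Cmax, Tmax and AUCinf come from the plasma concentration–time profile.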

Series [5] is described as follows: Oral bioavailability upon p.o. dose of 10 mg/kg in rats. In kind it is ADME, organism-based. As to conditions: rat, in vivo.
Series [6] is described as follows: Time taken by the compound to reach its maximum concentration in plasma upon p.o. dose of 10 mg/kg in rats. In kind it is ADME, organism-based. Details: dose 10 mg/kg, route oral. To be noted: rat, po. Put shortly: as §2
A short description of series [7]: Maximum plasma concentration upon i.v. dose of 1 mg/kg in rats. The format is ADME, organism-based. Details: dose 1 mg/kg, route intravenous. As to conditions: rat, iv. Put shortly:
as §2

Series [8] can be described thus: Area under curve for the compound upon i.v. dose of 1 mg/kg in rats. Details: dose 1 mg/kg, route intravenous. To be noted: rat, in vivo, iv. In kind it is ADME, organism-based. The essentials:
as §2

Series [9] is described as follows: Maximum plasma concentration upon p.o. dose of 10 mg/kg in rats. The format is ADME, organism-based. Details: dose 10 mg/kg, route oral. As to conditions: rat, po. Put shortly:
as §2

Series [10] addresses T1, Prostaglandin D2 receptor 2. Kind of series: Binding affinity towards human CRTH2 receptor expressed in CHO cells; range 25 nM to 8 uM. The format is cell-based.
Series [11] has the same target. Kind of series: In vitro agonist potency towards human CRTH2 receptor expressed in CHO cells; range 15 to 50 nM.

One may read the IC50 as the concentration that gives 50% inhibition. A low value points to higher potency. A word on the Ki: it is a measure of affinity in units of concentration, obtained from inhibition or displacement. A low value points to higher affinity. The compound `Cc1ccc(S(=O)(=O)n2c(C)c(CC(=O)O)c3cc(F)ccc32)cc1` returned an IC50 in [1] of 2.18 µM. The Ki in series [2] is 0.457 µM; in [3] it was over 10 µM.

Compound `Cc1nc(S(=O)(=O)n2c(C)c(CC(=O)O)c3cc(F)ccc32)cn1C` displayed an IC50 in series [1] of over 10 µM. Further, the Ki is 2.98 µM in [2] and over 10 µM in series [3].

As for `CCCCS(=O)(=O)n1c(C)c(CC(=O)O)c2cc(F)ccc21`, in series [1], inhibition was half-maximal at 0.842 µM (IC50). The Ki in [2] is 0.634 µM; in series [3] it was over 10 µM.

With `Cc1c(CC(=O)O)c2cc(F)ccc2n1S(=O)(=O)c1cccc(F)c1`, the IC50 in [1] was 0.639 µM. Also, the figures for the Ki in series [2] and in [3] were 0.225 µM and 6.89 µM, respectively.

The term AUC denotes concentration integrated over time. Low values mean low exposure, high ones high exposure. As usually defined, the bioavailability is dose-corrected exposure relative to a reference, in per cent. High values mean good availability, low ones poor availability. For orientation: Tmax means the time from dosing to the highest level. By Cmax is commonly meant the maximum level reached in the sampled fluid or tissue. For the compound `Cc1c(CC(=O)O)c2cc(F)ccc2n1S(=O)(=O)c1ccc(S(C)(=O)=O)cc1`, the AUC in series [4] worked out at 3480 ng·h/mL; in series [8], 619 ng·h/mL. This compound also registered a bioavailability in [5] of 56%. This compound yielded an IC50 in series [1] of 0.158 µM. For the same compound, the values for the Ki in [2] and in [3] were 0.068 µM and over 10 µM, respectively. Further, in series [6], the Tmax was 1.8 h. Also, the results for the Cmax in [7] and in series [9] were 1800 ng/mL and 332 ng/mL, respectively.

Compound `Cc1c(CC(=O)O)c2cc(F)ccc2n1S(=O)(=O)c1ccccc1` came in with an IC50 in [1] of 0.987 µM. Further, the Ki was found to be 0.25 µM in [2] and 4.86 µM in series [3].

On to `Cc1c(CC(=O)O)c2cc(F)ccc2n1S(=O)(=O)c1ccc(Cl)cc1`, for which the IC50 in [1] was determined as 0.026 µM. The values for the Ki in series [2] and in series [3] were 0.029 µM and 8.46 µM, respectively.

In series [1], `COc1ccc(S(=O)(=O)n2c(C)c(CC(=O)O)c3cc(F)ccc32)cc1` yielded an IC50 of 0.318 µM. Further, the Ki in [2] was found to be 0.299 µM; in series [3], 7.71 µM.

`Cc1c(CC(=O)O)c2cc(F)ccc2n1S(=O)(=O)c1ccc(F)cc1` showed an IC50 in series [1] of 0.158 µM. The Ki in [2] is 0.071 µM; in [3], over 10 µM.

As for `O=C(O)C[C@@H]1CCn2c1c(Sc1ccc(Cl)cc1)c1ccc(F)cc12`, in [2], the Ki worked out at 0.0008 µM.

As to `Cc1c(CC(=O)O)c2cc(F)ccc2n1S(=O)(=O)c1cc(Cl)ccc1Cl`, the IC50 in series [1] was 0.044 µM. In addition, the Ki in [2] came to 0.019 µM; in [3] it was 1.87 µM.

In general, EC50 refers to the concentration needed to bring the measured effect to its halfway point. The compound `COc1ccc2c(c1)c(CC(=O)O)c(C)n2C(=O)c1ccc(Cl)cc1` [INDOMETHACIN] yielded a Ki in series [10] of 8 µM. The same compound displayed an EC50 in [11] of 0.05 µM.

In series [2], `CSc1ccc(C=C2C(C)=C(CC(=O)O)c3cc(F)ccc32)cc1` [SULINDAC SULFIDE] displayed a Ki of 3.5 µM.
